Reference: paper PMC4475445 (Journal of immunology (Baltimore, Md. : 1950), 2015)

Legend:
[1] = system: BMMΦ; test: TLR-dependent cytokine secretion; assay type: cell-based, mouse; settings: 30 min pretreatment, then LPS or CpG 16 h; wild-type and Btk-/-Tec-/- BMMΦ
[2] = system: BMMΦ; test: Apoptosis assay; assay type: cell-based; settings: wild-type and Btk-/-Tec-/- BMMΦ, several doses, Figure S2D
How it was run: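 Bone marrow was flushed from femurs and tibias of 6–15-week-old mice, red cells were lysed, and the cells were filtered and plated at 7.5 × 10^5 cells/ml. Cells were grown in DMEM with 10% heat-inactivated FBS, 10 mM Hepes and 10% CMG 12-14 conditioned medium as the M-CSF source, and re-plated on day 5. Apoptosis was scored by annexin V/7-AAD staining and flow cytometry.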

[3] = molecular target: T1, ITK (Homo sapiens, UniProt Q08881); test: HotSpot radioisotope kinase assay; assay type: biochemical
T1 sequence (Q08881 1-620): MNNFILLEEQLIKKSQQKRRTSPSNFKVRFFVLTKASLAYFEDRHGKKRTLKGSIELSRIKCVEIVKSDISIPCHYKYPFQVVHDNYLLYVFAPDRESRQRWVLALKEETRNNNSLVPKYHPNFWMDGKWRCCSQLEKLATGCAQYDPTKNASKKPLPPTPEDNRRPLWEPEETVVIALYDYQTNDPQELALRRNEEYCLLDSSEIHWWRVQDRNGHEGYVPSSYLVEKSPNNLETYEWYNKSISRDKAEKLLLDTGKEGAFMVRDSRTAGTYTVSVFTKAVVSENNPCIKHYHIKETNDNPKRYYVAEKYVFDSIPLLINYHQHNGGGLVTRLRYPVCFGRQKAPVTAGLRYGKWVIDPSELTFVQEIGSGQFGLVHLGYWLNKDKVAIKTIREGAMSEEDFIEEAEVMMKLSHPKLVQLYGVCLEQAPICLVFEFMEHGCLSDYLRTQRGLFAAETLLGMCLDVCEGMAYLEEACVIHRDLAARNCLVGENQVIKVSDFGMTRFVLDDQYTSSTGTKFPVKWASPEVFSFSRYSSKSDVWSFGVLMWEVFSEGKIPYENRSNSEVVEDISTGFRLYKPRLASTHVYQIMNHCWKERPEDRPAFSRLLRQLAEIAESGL
How it was run: (§1)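 Radiometric HotSpot assay with P81 filter capture. Kinase was added to freshly prepared substrate with cofactors and preincubated 30 min at room temperature, then started with 33P-ATP, with ATP at Km or 10× Km. Reactions ran 2 hr at room temperature; unreacted phosphate was washed off with 0.1% phosphoric acid. Test compound: 10 doses, […] serial dilution from 10 μM. Duplicates; staurosporine positive control.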

[4] = molecular target: T2, Bmx (Homo sapiens, UniProt P51813); test: HotSpot radioisotope kinase assay; assay type: biochemical
T2 sequence (P51813 1-675): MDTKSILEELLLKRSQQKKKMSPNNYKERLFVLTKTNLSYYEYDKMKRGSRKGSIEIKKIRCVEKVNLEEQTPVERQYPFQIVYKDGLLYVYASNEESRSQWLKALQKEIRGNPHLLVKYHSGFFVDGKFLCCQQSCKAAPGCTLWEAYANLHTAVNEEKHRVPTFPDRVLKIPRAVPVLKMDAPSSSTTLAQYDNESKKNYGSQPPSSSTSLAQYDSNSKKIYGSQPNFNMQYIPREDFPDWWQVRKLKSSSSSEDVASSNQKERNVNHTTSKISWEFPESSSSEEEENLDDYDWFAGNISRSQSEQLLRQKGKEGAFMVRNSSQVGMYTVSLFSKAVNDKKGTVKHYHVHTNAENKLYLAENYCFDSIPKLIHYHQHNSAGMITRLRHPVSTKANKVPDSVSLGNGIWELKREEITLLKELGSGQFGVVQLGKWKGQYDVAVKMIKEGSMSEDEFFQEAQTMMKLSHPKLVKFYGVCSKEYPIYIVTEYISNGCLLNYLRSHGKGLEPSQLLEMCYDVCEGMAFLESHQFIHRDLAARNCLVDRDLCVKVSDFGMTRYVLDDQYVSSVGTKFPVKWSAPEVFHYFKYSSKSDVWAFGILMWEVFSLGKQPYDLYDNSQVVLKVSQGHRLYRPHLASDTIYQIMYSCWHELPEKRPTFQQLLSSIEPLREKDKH
How it was run: as §1

[5] = system: Tec kinases; test: Kinase selectivity panel; assay type: biochemical; settings: 1μM test concentration, 10 μM 33P-ATP; Supplemental Table 2
How it was run: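 Test compound was dissolved in DMSO and tested at 1 μM final. Each kinase was added to fresh substrate with cofactors in reaction buffer and preincubated 30 min at room temperature. Reactions were started with 10 μM 33P-ATP and ran 2 hr at room temperature. After termination, unreacted phosphate was washed off with 0.1% phosphoric acid and bound label was read by P81 filtration. Run in duplicate; 10 μM staurosporine positive control.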

[6] = molecular target: T3, Tec (Homo sapiens, UniProt P42680); test: HotSpot radioisotope kinase assay; assay type: biochemical
T3 sequence (P42680 1-631): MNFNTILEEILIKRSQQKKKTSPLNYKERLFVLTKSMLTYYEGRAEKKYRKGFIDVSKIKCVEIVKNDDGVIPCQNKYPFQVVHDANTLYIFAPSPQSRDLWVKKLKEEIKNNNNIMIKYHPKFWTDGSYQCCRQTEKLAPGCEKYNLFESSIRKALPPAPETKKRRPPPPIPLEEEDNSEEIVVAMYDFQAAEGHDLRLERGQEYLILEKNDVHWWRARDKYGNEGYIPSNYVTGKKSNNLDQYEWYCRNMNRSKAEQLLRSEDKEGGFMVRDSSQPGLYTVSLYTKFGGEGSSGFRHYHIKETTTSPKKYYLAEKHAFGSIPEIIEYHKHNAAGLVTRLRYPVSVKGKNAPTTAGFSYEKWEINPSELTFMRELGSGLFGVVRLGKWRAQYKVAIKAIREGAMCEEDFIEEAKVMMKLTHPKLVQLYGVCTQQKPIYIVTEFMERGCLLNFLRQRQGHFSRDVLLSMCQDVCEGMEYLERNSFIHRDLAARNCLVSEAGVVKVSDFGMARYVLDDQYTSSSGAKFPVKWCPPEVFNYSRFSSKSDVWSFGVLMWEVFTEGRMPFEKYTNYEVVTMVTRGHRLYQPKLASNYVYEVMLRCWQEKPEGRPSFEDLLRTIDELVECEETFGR
How it was run: as §1

[7] = molecular target: Btk (Homo sapiens, UniProt Q06187); test: HotSpot radioisotope kinase assay; assay type: biochemical
Chain of Btk (Q06187 whole entry): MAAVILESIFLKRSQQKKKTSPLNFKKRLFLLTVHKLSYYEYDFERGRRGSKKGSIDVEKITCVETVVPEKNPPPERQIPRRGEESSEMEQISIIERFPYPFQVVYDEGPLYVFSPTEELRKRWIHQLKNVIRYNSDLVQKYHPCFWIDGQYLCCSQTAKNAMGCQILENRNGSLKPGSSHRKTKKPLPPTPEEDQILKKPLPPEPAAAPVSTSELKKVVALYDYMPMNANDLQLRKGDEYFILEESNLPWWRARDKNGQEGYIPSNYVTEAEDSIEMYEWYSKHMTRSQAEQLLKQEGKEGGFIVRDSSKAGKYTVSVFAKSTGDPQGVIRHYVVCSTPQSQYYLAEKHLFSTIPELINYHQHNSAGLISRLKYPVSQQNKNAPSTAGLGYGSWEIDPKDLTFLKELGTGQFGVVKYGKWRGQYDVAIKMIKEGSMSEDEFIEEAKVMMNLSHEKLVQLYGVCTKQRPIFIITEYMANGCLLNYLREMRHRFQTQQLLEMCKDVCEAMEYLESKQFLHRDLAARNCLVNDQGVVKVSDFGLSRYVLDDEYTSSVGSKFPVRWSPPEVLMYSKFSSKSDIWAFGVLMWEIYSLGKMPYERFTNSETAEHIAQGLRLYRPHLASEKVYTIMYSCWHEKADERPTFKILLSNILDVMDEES
How it was run: as §1

Row | IC50 [3] [nM] | IC50 [4] [nM] | Kinase selectivity [5] | IC50 [6] [nM] | IC50 [7] [nM] | Structure (SMILES) | TLR-dependent secretion of IL6 [1] | TLR-dependent secretion of TNF [1] | Percentage of dead (7-AAD positive) or apoptotic (Annexin V positive) cells [2]
1 |  |  |  |  |  | C=CC(=O)Nc1cccc(Nc2nc(Nc3ccc(OCCOC)cc3)ncc2F)c1 [CC-292] | decreased | decreased | did not alter
2 | 172 | 2.1 | highly selective for Tec kinases | 22 | 12.5 | C=CC(=O)Nc1cccc(Nc2nc(Nc3ccc(OCCOC)c(F)c3)ncc2F)c1 [Compound1, N-(3-((5-fluoro-2-((3-fluoro-4-(2-methoxyethoxy)phenyl)amino)pyrimidin-4-yl)amino)phenyl)acrylamide] |  |  | 
